These results are taken from ChEMBL document CHEMBL4396890, “Synthesis, Biological Evaluation, Structure-Activity Relationship, and Mechanism of Action Studies of Quinoline-Metronidazole Derivatives Against Experimental Visceral Leishmaniasis” (J Med Chem, 2019).

The source made the active and inactive calls. The rule behind the calls is not given here.

For data set [1], the system named is Leishmania donovani. As to the kind of experiment: Antileishmanial activity against Leishmania donovani MHOM/IN/80/Dd8 promastigotes infected in ip dosed BALB/c mouse assessed as reduction in parasite load in spleen administered once daily for 5 days measured 7 days post dose by giemsa staining-based assay. The data set is classed as functional, organism-based. The procedure, abridged: (§1)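 Hamster-passaged strain was transformed to promastigotes. Stationary-phase cells (2 × 10^7 in 0.2 mL PBS) were injected into the tail vein of BALB/c mice. From day 15 post-infection, mice received compound ip in 8% DMSO in PBS for 5 consecutive days, 5 mice per group. Mice were killed day 7 post-treatment. Liver and spleen burden was read from Giemsa-stained stamp smears as LDU.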

Data set [2] has as its system Leishmania donovani. As to the kind of experiment: Antileishmanial activity against Leishmania donovani MHOM/IN/80/Dd8 amastigotes harboring luciferase reporter gene infected in mouse J774 cells at 100 uM after 48 hrs by Steady-Glo luminescence assay. The data set is classed as functional, organism-based. The procedure, abridged:
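Infection of J774 macrophages with L. donovani Dd8 promastigotes at a 1:8 cell:parasite ratio. Compounds were diluted 2-fold in RPMI over 3.125–100 μM final and applied for 48 h. Amastigote inhibition was read by luciferase (RLU) or by Giemsa count of amastigotes per 100 macrophages. IC50 was from dose–response; n = 3 independent experiments done in replicate.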
For orientation: Reporter assays use an easily measured gene product as a stand-in for the process of interest.

The subject of data set [3] is Leishmania donovani. As to the kind of experiment: Antileishmanial activity against Leishmania donovani MHOM/IN/80/Dd8 promastigotes harboring luciferase reporter gene after 48 hrs by Steady-Glo luminescence assay. The data set is classed as functional, organism-based. As to conditions: for IC50: MHOM/IN/80/Dd8, 48 h. The procedure, abridged:
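Luciferase-expressing L. donovani Dd8 promastigotes were grown at 24 °C in M199 with 10% heat-inactivated FBS and G418 20 μg/mL. They were treated at varied concentrations for 24 and 48 h, and inhibition was read as relative luminescence units versus untreated control. IC50 was from dose–response; screening values are mean ± SD of at least three experiments in duplicate.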

The test system of data set [4] is Leishmania donovani. Put plainly: Antileishmanial activity against Leishmania donovani MHOM/IN/80/Dd8 promastigotes harboring luciferase reporter gene after 48 hrs by MTT assay. In kind it is functional, organism-based. As to conditions: for IC50: MHOM/IN/80/Dd8, 48 h. The procedure, abridged: (§2)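 Luciferase-expressing L. donovani Dd8 promastigotes were grown at 24 °C in M199 with 10% heat-inactivated FBS and G418 20 μg/mL. They were exposed to a range of concentrations for 48 h, and viability was read by MTT absorbance as percent of untreated control. IC50 was from dose–response; n = 3 independent experiments done in replicate.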

For data set [5], the system named is Leishmania donovani. Put plainly: Antileishmanial activity against Leishmania donovani MHOM/IN/80/Dd8 promastigotes harboring luciferase reporter gene by MTT assay. The data set is classed as functional, organism-based. The conditions noted are these: TDE = time-dependent effect. The procedure, abridged: as §2
The nature of data set [6]: Stability of the compound in simulated gastric fluid assessed as parent compound remaining measured after 2 hrs by UPLC analysis. The data set is classed as ADME. The conditions noted are these: read-out: Stability. The method, boiled down: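 Compound incubated 2 h in simulated gastric fluid (pH 1.2) […] or in simulated intestinal fluid (pH 6.5) […]; the percentage of intact compound remaining was reported.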

The nature of data set [7]: Stability in rat liver microsomes assessed as parent compound remaining at 10 ug/ml preincubated for 5 mins followed by NADPH addition measured after 60 mins by UPLC analysis. As to conditions: read-out: Stability. In kind it is ADME, Microsome. The procedure, abridged: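 Compound incubated with rat liver microsomes and the percentage remaining was followed over time up to 60 min. In vitro half-life and related parameters were derived from a plot of the natural log of percent remaining against incubation time.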
For orientation: Liver microsomes are a subcellular fraction often used to study metabolism.

Data set [8] in a line: Half life in rat liver microsomes at 10 ug/ml preincubated for 5 mins followed by NADPH addition measured after 60 mins by UPLC analysis. The data set is classed as ADME, Microsome. The procedure, abridged: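 Compound was incubated with rat liver microsomes, sampling % remaining up to 60 min. In vitro half-life and related parameters came from a plot of ln(% remaining) versus incubation time.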

For data set [9], the system named is Leishmania donovani. Put plainly: Antileishmanial activity against Leishmania donovani MHOM/IN/80/Dd8 promastigotes infected in BALB/c mouse assessed as reduction in parasite load in spleen at 50 mg/kg, ip administered once daily for 5 days measured 7 days post dose by giemsa staining-based assay relative to control. The data set is classed as functional. Details: scale not given: the % may be the effect or the level left. The procedure, abridged:
as §1

Data set [10] relates to Leishmania donovani. Put plainly: Antileishmanial activity against Leishmania donovani MHOM/IN/80/Dd8 promastigotes infected in BALB/c mouse assessed as reduction in parasite load in liver at 200 mg/kg, ip administered once daily for 5 days measured 7 days post dose by giemsa staining-based assay relative to control. Details: scale not given: the % may be the effect or the level left. The data set is classed as functional. The procedure, abridged: as §1

Data set [11] concerns Leishmania donovani. Put plainly: Antileishmanial activity against Leishmania donovani MHOM/IN/80/Dd8 promastigotes infected in BALB/c mouse assessed as reduction in parasite load in spleen at 25 mg/kg, ip administered once daily for 5 days measured 7 days post dose by giemsa staining-based assay relative to control. The data set is classed as functional. Details: scale not given: the % may be the effect or the level left. The procedure, abridged: as §1

The test system of data set [12] is Leishmania donovani. Put plainly: Antileishmanial activity against Leishmania donovani MHOM/IN/80/Dd8 amastigotes harboring luciferase reporter gene infected in mouse J774 cells assessed as stimulation of host immunity by measuring change in IL12 level at 50 uM after 48 hrs by ELISA. The data set is classed as functional, organism-based. The method, boiled down:
(§3)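 Infected J774 macrophages (24 h infection) were treated with 50 μM compound for 48 h. Culture supernatants were assayed by ELISA for TNF-α and IL-12 (Th1) and for TGF-β and IL-10 (Th2), compared with infected untreated cells.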

The test system of data set [13] is Leishmania donovani. As to the kind of experiment: Antileishmanial activity against Leishmania donovani MHOM/IN/80/Dd8 amastigotes harboring luciferase reporter gene infected in mouse J774 cells assessed as stimulation of host immunity by measuring change in TGFbeta level at 50 uM after 48 hrs by ELISA. The data set is classed as functional, organism-based. The method, boiled down: as §3

Data set [14] deals with Leishmania donovani. As to the kind of experiment: Induction of apoptosis in Leishmania donovani MHOM/IN/80/Dd8 promastigotes assessed as late apoptotic cells at 50 uM measured after 12 hrs by Annexin V-FITC/propidium iodide staining based assay (reference value: 0.02%). The data set is classed as functional.
The test system of data set [15] is Leishmania donovani. Put plainly: Induction of apoptosis in Leishmania donovani MHOM/IN/80/Dd8 promastigotes assessed as early apoptotic cells at 50 uM measured after 24 hrs by Annexin V-FITC/propidium iodide staining based assay (reference value: 6.91%). The data set is classed as functional.
Data set [16] deals with Leishmania donovani. Put plainly: Induction of mitochondrial potential loss in Leishmania donovani MHOM/IN/80/Dd8 promastigotes assessed as shift in red to green fluorescence at 50 uM after 6 hrs by JC1 dye-based flow cytometry (reference value: 7.37%). In kind it is functional. The method, boiled down:
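Exponential-phase promastigotes were incubated with 50 μM compound for 6−48 h, or 0.1% DMSO vehicle. CCCP (50 μM) served as positive control. After JC-1 staining, the red-to-green fluorescence shift was measured by flow cytometry.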
A general note: Flow cytometry measures light scatter and fluorescence of single cells or particles in a stream.

Data set [17] deals with Leishmania donovani. Put plainly: Induction of apoptosis in Leishmania donovani MHOM/IN/80/Dd8 promastigotes assessed as increase in meta-caspase activity at 50 uM using BOC-GRR-AMC as substrate preincubated for 1 hr followed by substrate addition and measured after 2 hrs in presence of meta-caspase inhibitor antipain by fluorometric assay. The data set is classed as functional, organism-based. The method, boiled down:
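Log-phase promastigotes were pretreated for 1 h with antipain (1 μM) or zVAD-fmk (100 μM), then exposed to 50 μM compound or 0.1% DMSO. Metacaspase activity in lysates was read with fluorogenic BOC-GRR-AMC and expressed as RFU per mg protein.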

Data set [18] deals with Leishmania donovani. Put plainly: Induction of reactive oxygen species generation in Leishmania donovani MHOM/IN/80/Dd8 promastigotes at 50 uM measured after 12 hrs by H2DCFDA probe-based flow cytometry (reference value: 7%). The data set is classed as functional.
Data set [19] in a line: AUC (0 to infinity) in BALB/c mouse at 50 mg/kg, po administered via gavage by LC-MS/MS analysis. The conditions noted are these: in vivo. Details: dose 50 mg/kg, time infinity, route oral. In kind it is ADME, organism-based.

For `Cc1cc(-c2cccc(OCCn3c([N+](=O)[O-])cnc3C)c2)nc2ccccc12`, the Activity result in [1] is “Dose-dependent effect”; in data set [9], >50%; in [10], 55.5%. In addition, the inhibition entry in data set [2] is “Active”. For the same compound, the results for the inhibition entry in data set [3], in [4] and in data set [5] were “Dose-dependent effect”, “Dose-dependent effect” and “Tde”, respectively. The IC50 (commonly the concentration that gives 50% inhibition) in [3] amounted to 9.54 µM; in data set [4] it was 9.4 µM. For the same compound, in [6], the remaining at 2 h was 84.7%. The remaining at 1 h, 10 ug/ml in data set [7] was 72.8%. For the same compound, the half-life (as a rule, how long it takes for the measured level to halve) at 10 ug/ml in data set [8] was 2.18 h.

Turning to `Cc1cc(-c2ccc(OCCn3c([N+](=O)[O-])cnc3C)cc2)nc2ccccc12`, the Activity result in data set [1] was “Dose-dependent effect”; in data set [11], >62%; in [9], >80.3%; in data set [10], 82.7%; in data set [14], 1.43%; in data set [15], 4.04%. For the same compound, the results for the Activity in data set [16] and in data set [18] were 23.15% and 31.61%, respectively. Also, the inhibition entry in [2] was “Active”. The inhibition entry in data set [3] was “Dose-dependent effect”; in [4] it was “Dose-dependent effect”; in data set [5], “Tde”. Besides, the IC50 is 5.42 µM in [3] and 5.3 µM in data set [4]. In addition, the remaining at 2 h in [6] is 83.6%. In data set [7], the remaining at 1 h, 10 ug/ml was determined as 76%. Also, the half-life at 10 ug/ml in [8] was 2.5 h. Further, the outcome in data set [12] and in data set [13] was inactive. In addition, the inhibition result in [17] is “inactive”. Besides, the AUC(0-inf) (usually the area under the concentration-time curve extrapolated to infinity) in data set [19] came to 18200 ng·h/mL.
